Activity data for three molecules are collected here from ChEMBL document CHEMBL1152541, “Staurosporine tethered peptide ligands that target cAMP-dependent protein kinase (PKA): optimization and selectivity profiling” (Bioorg Med Chem, 2009).

*1 amine or outer side, *2 acyl side, *3 side chain or, on linkers, in order; H or OH if unused. Where a SMILES comes first, the peptide text is derived from it. Bridges are numbered along the chain shown (N, C = ends). [ ]: non-standard residue; d: D form. The star is where a group is joined. Staurosporine = CO[C@@H]1[C@H](N(C)*)C[C@H]2O[C@]1(C)n1c3ccccc3c3c4c(c5c6ccccc6n2c5c31)C(=O)NC4; Suc = O=C(CCC(=O)[*:2])[*:1]; Dap = NC[C@H](N)C(=O)O; βAla = NCCC(=O)O

In experiment [1] the target is MAP kinase-interacting serine/threonine-protein kinase 1 (Homo sapiens) (UniProt Q9BUB5). Kind of experiment: Binding affinity to human MKNK1 at 500 nM by cell-based competition binding assay relative to control in presence of DTT.
Chain of MAP kinase-interacting serine/threonine-protein kinase 1 (Homo sapiens) (Q9BUB5 whole entry, looked up, the tested form may be a part): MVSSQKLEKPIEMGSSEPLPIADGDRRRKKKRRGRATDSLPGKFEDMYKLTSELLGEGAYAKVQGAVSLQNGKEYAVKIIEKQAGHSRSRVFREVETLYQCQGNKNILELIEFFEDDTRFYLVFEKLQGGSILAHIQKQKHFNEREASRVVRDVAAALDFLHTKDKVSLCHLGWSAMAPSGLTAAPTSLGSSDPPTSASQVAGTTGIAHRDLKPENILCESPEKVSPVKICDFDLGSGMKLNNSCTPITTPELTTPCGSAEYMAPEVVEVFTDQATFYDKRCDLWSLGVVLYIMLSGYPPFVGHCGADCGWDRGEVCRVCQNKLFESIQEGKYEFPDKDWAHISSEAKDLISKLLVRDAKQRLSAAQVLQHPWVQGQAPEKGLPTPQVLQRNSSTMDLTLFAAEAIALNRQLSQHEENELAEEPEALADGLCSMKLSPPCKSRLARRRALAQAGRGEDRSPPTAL
Experiment [2] has as its target Non-receptor tyrosine-protein kinase TYK2 (Homo sapiens) (UniProt P29597). Kind of experiment: Binding affinity to human TYK2 kinase domain 2 at 500 nM by cell-based competition binding assay relative to control in presence of DTT.
Experiment [3] has as its target Fibroblast growth factor receptor 3 (Homo sapiens) (UniProt P22607). Kind of experiment: Binding affinity to human FGFR3 at 500 nM by cell-based competition binding assay relative to control in presence of DTT. In a few lines: (§1)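 Commercial (Ambit) competitive kinase-binding panel of 90 kinases measured the binding profile. Run under reducing conditions of 7.5 mM DTT. Binding is expressed relative to control.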

Experiment [4] deals with Aurora kinase B (Homo sapiens) (UniProt Q96GD4). Kind of experiment: Binding affinity to human aurora kinase B at 500 nM by cell-based competition binding assay relative to control in presence of DTT.
Chain of Aurora kinase B (Homo sapiens) (Q96GD4 whole entry): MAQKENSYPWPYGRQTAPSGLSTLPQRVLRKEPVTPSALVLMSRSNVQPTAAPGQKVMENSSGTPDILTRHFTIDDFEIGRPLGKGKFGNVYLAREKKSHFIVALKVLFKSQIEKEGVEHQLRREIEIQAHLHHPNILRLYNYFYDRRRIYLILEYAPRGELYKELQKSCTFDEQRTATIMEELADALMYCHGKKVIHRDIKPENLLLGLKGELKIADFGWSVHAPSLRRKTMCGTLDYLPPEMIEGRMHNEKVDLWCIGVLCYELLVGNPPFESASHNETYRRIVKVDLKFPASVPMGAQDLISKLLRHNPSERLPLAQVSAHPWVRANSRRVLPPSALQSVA
The target in experiment [5] is Platelet-derived growth factor receptor beta (Homo sapiens) (UniProt P09619). Kind of experiment: Binding affinity to human PDGFRbeta at 500 nM by cell-based competition binding assay relative to control in presence of DTT.
Experiment [6] has as its target Receptor-type tyrosine-protein kinase FLT3 (Homo sapiens) (UniProt P36888). Kind of experiment: Binding affinity to human FLT3 at 200 nM by cell-based competition binding assay relative to control in presence of DTT. In a few lines:
as §1

In experiment [7] the target is Casein kinase I isoform delta (Homo sapiens) (UniProt P48730). Nature of the experiment: Binding affinity to human CSNK1D at 200 nM by cell-based competition binding assay relative to control in presence of DTT. An outline of the steps:
as §1

The target in experiment [8] is T1, NUAK family SNF1-like kinase 2 (Homo sapiens) (UniProt Q9H093).
T1 sequence (whole entry): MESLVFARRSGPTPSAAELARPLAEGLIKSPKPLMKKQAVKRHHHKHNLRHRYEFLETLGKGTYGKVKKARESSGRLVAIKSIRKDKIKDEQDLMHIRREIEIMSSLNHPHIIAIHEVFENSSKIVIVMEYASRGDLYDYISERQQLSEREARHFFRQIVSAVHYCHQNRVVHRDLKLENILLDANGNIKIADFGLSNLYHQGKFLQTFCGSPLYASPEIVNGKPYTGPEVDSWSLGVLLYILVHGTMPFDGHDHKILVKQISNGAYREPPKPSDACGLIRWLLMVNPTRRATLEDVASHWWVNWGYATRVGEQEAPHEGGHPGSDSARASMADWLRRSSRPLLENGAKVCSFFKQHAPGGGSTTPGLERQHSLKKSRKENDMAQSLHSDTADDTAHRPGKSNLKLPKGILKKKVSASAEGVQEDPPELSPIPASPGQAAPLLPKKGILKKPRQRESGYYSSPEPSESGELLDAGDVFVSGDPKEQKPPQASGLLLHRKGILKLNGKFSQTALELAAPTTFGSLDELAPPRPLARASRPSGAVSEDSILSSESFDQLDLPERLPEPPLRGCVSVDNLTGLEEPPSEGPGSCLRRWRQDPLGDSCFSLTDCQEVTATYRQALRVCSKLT
Nature of the experiment: Binding affinity to human SNARK at 200 nM by cell-based competition binding assay relative to control in presence of DTT.

In experiment [9] the target is Mitogen-activated protein kinase kinase kinase 4 (Homo sapiens) (UniProt Q9Y6R4). Kind of experiment: Binding affinity to human MAP3K4 at 200 nM by cell-based competition binding assay relative to control in presence of DTT. An outline of the steps:
(§2)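 Competition binding screen (Ambit) across a panel of 90 kinases, scoring test ligand displacement of each kinase's binding relative to control. The screen ran under reducing conditions with 7.5 mM DTT.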

The target of experiment [10] is T2, Serine/threonine-protein kinase STK11 (Homo sapiens) (UniProt Q15831).
T2 sequence (whole entry): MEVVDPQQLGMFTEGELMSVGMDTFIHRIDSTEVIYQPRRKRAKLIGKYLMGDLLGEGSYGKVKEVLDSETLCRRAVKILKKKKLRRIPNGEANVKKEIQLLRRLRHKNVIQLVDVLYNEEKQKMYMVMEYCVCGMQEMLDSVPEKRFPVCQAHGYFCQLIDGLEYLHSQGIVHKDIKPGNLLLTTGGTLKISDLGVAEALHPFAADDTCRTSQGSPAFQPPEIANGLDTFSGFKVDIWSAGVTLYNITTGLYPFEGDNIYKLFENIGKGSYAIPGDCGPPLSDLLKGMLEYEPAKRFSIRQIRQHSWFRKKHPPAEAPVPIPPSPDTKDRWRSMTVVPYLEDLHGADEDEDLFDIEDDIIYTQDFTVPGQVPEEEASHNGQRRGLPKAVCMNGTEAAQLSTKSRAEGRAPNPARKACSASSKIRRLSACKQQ
Nature of the experiment: Binding affinity to human LKB1 at 50 nM by cell-based competition binding assay relative to control in presence of DTT. An outline of the steps: as §2

Experiment [11] has as its target Cyclin-dependent kinase 9 (Homo sapiens) (UniProt P50750). Kind of experiment: Binding affinity to human CDK9 at 50 nM by cell-based competition binding assay relative to control in presence of DTT. An outline of the steps: as §1
The target in experiment [12] is T3, Testis-specific serine/threonine-protein kinase 1 (Homo sapiens) (UniProt Q9BXA7).
T3 sequence (whole entry): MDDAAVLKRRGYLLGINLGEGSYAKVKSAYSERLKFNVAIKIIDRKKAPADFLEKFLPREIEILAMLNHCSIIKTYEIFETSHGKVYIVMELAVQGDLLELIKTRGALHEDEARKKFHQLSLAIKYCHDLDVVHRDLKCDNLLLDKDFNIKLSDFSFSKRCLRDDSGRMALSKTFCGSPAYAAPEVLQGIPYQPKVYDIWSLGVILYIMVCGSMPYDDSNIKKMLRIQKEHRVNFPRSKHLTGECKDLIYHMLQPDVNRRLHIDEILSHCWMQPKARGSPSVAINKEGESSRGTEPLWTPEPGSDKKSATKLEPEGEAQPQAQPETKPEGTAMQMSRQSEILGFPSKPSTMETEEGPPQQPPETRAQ
Nature of the experiment: Binding affinity to human TSSK1 at 50 nM by cell-based competition binding assay relative to control in presence of DTT.

The target in experiment [13] is Epidermal growth factor receptor (Homo sapiens) (UniProt P00533). Kind of experiment: Binding affinity to human EGFR at 50 nM by cell-based competition binding assay relative to control in presence of DTT. In a few lines: as §1
Chain of Epidermal growth factor receptor (Homo sapiens) (P00533 whole entry): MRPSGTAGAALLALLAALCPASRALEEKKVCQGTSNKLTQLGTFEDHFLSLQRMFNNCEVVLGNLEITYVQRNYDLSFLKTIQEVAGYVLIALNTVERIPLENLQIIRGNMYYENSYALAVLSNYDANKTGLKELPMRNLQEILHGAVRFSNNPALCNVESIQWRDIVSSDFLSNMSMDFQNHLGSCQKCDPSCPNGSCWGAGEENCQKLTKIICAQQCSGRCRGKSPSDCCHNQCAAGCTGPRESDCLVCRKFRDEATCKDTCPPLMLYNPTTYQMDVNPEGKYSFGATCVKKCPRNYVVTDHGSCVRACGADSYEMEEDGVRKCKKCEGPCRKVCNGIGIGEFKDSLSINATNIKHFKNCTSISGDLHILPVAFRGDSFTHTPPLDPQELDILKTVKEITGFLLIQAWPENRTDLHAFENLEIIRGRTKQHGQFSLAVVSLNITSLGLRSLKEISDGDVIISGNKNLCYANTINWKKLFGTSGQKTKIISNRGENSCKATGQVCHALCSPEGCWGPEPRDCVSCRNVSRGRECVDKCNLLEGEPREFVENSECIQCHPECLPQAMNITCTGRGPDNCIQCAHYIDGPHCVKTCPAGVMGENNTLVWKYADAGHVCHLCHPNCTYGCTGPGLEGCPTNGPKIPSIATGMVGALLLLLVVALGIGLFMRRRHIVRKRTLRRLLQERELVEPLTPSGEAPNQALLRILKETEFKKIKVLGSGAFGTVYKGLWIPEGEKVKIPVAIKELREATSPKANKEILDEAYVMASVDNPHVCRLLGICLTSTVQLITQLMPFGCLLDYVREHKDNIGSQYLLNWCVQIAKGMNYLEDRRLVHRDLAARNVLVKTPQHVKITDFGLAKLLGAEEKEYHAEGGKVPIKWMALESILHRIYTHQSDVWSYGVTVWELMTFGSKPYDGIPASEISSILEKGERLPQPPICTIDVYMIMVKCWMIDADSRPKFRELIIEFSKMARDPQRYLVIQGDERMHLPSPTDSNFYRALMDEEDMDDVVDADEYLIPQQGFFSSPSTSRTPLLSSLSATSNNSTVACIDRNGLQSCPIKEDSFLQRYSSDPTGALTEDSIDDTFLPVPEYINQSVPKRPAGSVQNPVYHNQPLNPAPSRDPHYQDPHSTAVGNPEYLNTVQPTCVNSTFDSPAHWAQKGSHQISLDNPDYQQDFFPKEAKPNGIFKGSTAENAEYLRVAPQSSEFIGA
Experiment [14] relates to Mast/stem cell growth factor receptor Kit (Homo sapiens), P10721 [D816V]. Kind of experiment: Binding affinity to human KIT D816V mutant at 50 nM by cell-based competition binding assay relative to control in presence of DTT. An outline of the steps: as §2
In experiment [15] the target is Cyclin-dependent kinase 19 (Homo sapiens) (UniProt Q9BWU1). Kind of experiment: Binding affinity to human CDK11 at 50 nM by cell-based competition binding assay relative to control in presence of DTT. An outline of the steps: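 Kinase binding profiling ran on a commercial (Ambit) competitive binding screen against a panel of 90 kinases. The screen used reducing conditions with 7.5 mM DTT. To withstand the DTT, the bivalent ligand was tested as its amide isostere, with the disulfide replaced. A staurosporine derivative carrying a 3 β-alanine linker was run as the reference compound.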

Chain of Cyclin-dependent kinase 9 (Homo sapiens) (P50750 whole entry): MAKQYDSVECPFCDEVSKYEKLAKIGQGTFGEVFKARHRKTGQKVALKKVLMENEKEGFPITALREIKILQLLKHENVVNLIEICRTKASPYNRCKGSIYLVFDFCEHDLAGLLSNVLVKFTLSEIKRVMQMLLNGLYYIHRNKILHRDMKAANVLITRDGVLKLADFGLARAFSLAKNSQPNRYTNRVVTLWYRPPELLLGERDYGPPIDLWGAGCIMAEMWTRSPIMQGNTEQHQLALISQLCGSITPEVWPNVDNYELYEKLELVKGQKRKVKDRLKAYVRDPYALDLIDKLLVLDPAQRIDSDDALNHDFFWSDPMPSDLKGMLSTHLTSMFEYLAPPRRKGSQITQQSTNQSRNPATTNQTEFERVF
Chain of Receptor-type tyrosine-protein kinase FLT3 (Homo sapiens) (P36888 whole entry): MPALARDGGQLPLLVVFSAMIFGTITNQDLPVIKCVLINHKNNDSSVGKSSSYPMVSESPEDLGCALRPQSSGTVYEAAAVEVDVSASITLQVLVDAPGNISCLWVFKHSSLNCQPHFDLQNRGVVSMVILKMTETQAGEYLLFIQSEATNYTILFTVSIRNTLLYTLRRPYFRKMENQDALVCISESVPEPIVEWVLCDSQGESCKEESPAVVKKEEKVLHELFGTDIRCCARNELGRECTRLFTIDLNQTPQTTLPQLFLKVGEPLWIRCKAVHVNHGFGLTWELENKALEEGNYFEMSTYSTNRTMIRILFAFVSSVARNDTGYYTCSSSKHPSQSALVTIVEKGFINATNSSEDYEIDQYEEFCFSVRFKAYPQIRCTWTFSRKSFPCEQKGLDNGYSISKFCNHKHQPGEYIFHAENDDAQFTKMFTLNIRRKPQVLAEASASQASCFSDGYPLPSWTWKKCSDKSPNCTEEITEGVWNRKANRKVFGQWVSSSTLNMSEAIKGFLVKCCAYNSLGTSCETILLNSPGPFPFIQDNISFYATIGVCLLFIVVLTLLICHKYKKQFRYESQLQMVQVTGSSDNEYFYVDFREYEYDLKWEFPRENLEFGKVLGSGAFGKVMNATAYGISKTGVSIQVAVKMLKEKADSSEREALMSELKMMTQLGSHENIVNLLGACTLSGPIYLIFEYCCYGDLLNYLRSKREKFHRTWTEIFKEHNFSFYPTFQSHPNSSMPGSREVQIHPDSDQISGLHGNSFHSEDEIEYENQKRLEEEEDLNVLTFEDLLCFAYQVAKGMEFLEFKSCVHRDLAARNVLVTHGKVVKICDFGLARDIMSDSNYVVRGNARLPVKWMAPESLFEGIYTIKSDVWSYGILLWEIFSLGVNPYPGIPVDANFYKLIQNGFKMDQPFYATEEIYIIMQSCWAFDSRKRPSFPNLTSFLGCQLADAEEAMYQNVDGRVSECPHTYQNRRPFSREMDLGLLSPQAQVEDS
Chain of Non-receptor tyrosine-protein kinase TYK2 (Homo sapiens) (P29597 whole entry, the tested form may be a part): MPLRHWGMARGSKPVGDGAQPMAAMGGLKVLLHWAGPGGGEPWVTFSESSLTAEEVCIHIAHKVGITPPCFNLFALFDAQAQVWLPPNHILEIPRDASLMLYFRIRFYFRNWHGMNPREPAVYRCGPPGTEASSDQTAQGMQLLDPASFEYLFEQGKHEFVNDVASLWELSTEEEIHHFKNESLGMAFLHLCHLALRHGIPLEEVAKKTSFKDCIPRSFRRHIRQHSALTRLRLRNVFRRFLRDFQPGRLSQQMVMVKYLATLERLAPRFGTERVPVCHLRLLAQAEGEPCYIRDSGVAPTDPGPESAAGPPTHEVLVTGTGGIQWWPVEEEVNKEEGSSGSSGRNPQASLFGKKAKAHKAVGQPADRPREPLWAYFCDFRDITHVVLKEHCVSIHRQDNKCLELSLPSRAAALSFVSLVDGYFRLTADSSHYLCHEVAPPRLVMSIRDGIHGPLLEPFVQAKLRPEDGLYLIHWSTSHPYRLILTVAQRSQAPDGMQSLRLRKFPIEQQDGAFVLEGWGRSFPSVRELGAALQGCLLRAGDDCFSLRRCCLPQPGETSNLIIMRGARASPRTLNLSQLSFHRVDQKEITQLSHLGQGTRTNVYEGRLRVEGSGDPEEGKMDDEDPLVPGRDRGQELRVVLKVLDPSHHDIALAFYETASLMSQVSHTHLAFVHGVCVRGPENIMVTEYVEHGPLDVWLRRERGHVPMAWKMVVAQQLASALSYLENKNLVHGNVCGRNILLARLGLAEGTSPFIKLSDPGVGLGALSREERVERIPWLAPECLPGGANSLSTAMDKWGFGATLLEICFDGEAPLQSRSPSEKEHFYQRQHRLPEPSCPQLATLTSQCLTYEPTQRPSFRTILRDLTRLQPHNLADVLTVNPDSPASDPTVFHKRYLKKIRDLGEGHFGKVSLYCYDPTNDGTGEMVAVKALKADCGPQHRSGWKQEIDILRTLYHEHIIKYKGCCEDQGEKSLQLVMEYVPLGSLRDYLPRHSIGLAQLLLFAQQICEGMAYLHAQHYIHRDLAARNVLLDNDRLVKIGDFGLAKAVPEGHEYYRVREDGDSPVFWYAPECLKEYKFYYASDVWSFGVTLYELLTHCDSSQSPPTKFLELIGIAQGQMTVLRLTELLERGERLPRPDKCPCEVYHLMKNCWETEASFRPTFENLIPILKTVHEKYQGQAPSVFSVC
Chain of Casein kinase I isoform delta (Homo sapiens) (P48730 whole entry, looked up, canonical isoform): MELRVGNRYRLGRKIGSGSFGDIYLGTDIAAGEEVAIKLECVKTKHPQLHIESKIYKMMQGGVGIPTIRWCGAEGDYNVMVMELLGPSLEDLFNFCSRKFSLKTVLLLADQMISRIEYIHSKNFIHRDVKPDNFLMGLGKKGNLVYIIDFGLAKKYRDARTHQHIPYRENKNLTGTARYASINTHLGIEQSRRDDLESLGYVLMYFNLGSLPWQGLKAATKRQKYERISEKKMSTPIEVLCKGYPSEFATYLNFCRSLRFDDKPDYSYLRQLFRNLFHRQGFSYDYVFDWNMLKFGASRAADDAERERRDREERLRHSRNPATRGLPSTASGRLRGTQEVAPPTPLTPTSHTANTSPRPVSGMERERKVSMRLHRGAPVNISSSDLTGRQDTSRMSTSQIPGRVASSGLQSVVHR

Turning to `CO[C@@H]1[C@H](N(C)C(=O)CCC(=O)NCCC(=O)NCCC(=O)NCCC(N)=O)C[C@H]2O[C@]1(C)n1c3ccccc3c3c4c(c5c6ccccc6n2c5c31)C(=O)NC4`, the Activity in [1] is 82%; in [2], 19%; in [3], 43%; in experiment [4], 0%; in [5], 0.05%.
Take `CO[C@@H]1[C@H](N(C)C(=O)CCC(=O)NCCC(=O)NCCC(=O)NCCC(=O)NCCC(=O)NCCC(=O)NCCC(=O)NCCC(=O)N[C@H]2CSSC[C@@H](C(=O)NCC(N)=O)NC(=O)CNC(=O)[C@H](Cc3ccccc3)NC(=O)[C@H](C(C)C)NC(=O)[C@H](CCCNC(=N)N)NC(=O)[C@H](Cc3ccccc3)NC(=O)[C@H](C(C)C)NC2=O)C[C@H]2O[C@]1(C)n1c3ccccc3c3c4c(c5c6ccccc6n2c5c31)C(=O)NC4` ({Staurosporine-Suc-βAla-βAla-βAla-βAla-βAla-βAla-βAla}-CVFRVFGCG-NH2; disulfide 1-8): the Activity in experiment [6] came out at 1%; in experiment [7], 100%; in experiment [8], 0.45%; in experiment [9], 94%.
Turning to `CO[C@@H]1[C@H](N(C)C(=O)CCC(=O)NCCC(=O)NCCC(=O)NCCC(=O)NCCC(=O)NCCC(=O)NCCC(=O)NCCC(=O)N[C@H]2CNC(=O)C[C@@H](C(N)=O)NC(=O)CNC(=O)[C@H](Cc3ccccc3)NC(=O)[C@H](C(C)C)NC(=O)[C@H](CCCNC(=N)N)NC(=O)[C@H](Cc3ccccc3)NC(=O)[C@H](C(C)C)NC2=O)C[C@H]2O[C@]1(C)n1c3ccccc3c3c4c(c5c6ccccc6n2c5c31)C(=O)NC4` ({Staurosporine-Suc-βAla-βAla-βAla-βAla-βAla-βAla-βAla}-[Dap]VFRVFGD-NH2; lactam 1-8), the Activity in experiment [10] was found to be 100%; in experiment [11], 99%; in experiment [12] it was 100%; in experiment [13] it was 87%; in experiment [14], 6.5%; in [15] it was 100%.
